Experimental findings from ChEMBL document CHEMBL3627702, “Navigating CYP1A Induction and Arylhydrocarbon Receptor Agonism in Drug Discovery. A Case History with S1P1 Agonists” (J Med Chem, 2015) are described below.

Data set [1] can be described thus: AUC in Sprague-Dawley rat at 22 mg/kg, po QD measured on day 4. In kind it is ADME, organism-based. Conditions: in vivo. The procedure, abridged:
(§1)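 Male CD rats (226−325 g), n = 3, given the compound once daily by oral gavage for 4 days. Vehicle was 1% (w/v) methylcellulose aq suspension at 3−6 mg/mL, dosed at 5 mL/kg (target 15−30 mg/kg). Tail vein blood was taken on days 1 and 4 up to 24 h postdose. Blood was diluted 1:1 with water, extracted by acetonitrile protein precipitation and analysed by LC−MS/MS against calibration standards in diluted blood.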

Data set [2] in a line: Dissociation constant, pKa of the compound. In kind it is physicochemical.
Data set [3] is described as follows: AUC in Sprague-Dawley rat at 22 mg/kg, po QD measured on day 1. The data set is classed as ADME, organism-based. The note with it: in vivo. The method in brief:
as §1

The nature of data set [4]: Cmax in Sprague-Dawley rat at 22 mg/kg, po QD measured on day 1. In kind it is ADME, organism-based. Details: dose 22 mg/kg, route oral. Conditions: in vivo. The method in brief:
as §1

In data set [5] the test system is Rattus norvegicus. The data set is described as follows: Dose normalized AUC in Sprague-Dawley rat at 22 mg/kg, po QD measured on day 4. In kind it is ADME, organism-based. Conditions: in vivo. The procedure, abridged:
as §1

Data set [6] is described as follows: Cmax in Sprague-Dawley rat at 22 mg/kg, po QD measured on day 4. The data set is classed as ADME, organism-based. On the set-up: dose 22 mg/kg, route oral. The note with it: in vivo. The procedure, abridged: as §1
The test system of data set [7] is Rattus norvegicus. The data set is described as follows: Dose normalized AUC in Sprague-Dawley rat at 22 mg/kg, po QD measured on day 1. The data set is classed as ADME, organism-based. The note with it: in vivo. The method in brief:
as §1

A short description of data set [8]: Lipophilicity, log D of the compound at pH 7.4. In kind it is physicochemical. The note with it: buffer.
Data set [9] deals with CYP1A2. As to the kind of experiment: Induction of CYP1A2 mRNA expression in Sprague-Dawley rat hepatic microsomes at 22 mg/kg, po QD for 4 days relative to control. The data set is classed as ADME, organism-based, Liver. Conditions: read-out: FC.
In data set [10] the test system is CYP1A1. The data set is described as follows: Induction of CYP1A1 mRNA expression in Sprague-Dawley rat hepatic microsomes at 22 mg/kg, po QD for 4 days relative to control. The data set is classed as ADME, organism-based, Liver. Conditions: read-out: FC. The method in brief: (§2)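 Male CD rats (226–325 g, n = 3) were dosed by oral gavage once daily for 4 days as a 1% w/v aqueous methylcellulose suspension (3–6 mg/mL, 5 mL/kg). At the end of the study, a left lateral liver lobe section was placed in RNALater and homogenised in TRIzol. RNA was purified, DNase-treated and converted to cDNA, and Cyp1a1 was read on low-density TaqMan arrays.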

The nature of data set [11]: AUC in Sprague-Dawley rat at 30 mg/kg, po QD measured on day 1. In kind it is ADME, organism-based. Conditions: in vivo. The procedure, abridged:
as §1

Data set [12] can be described thus: Intrinsic clearance in dog hepatocytes by LC-MS/MS analysis. Conditions: read-out: CLH.
Data set [13] in a line: Cmax in Sprague-Dawley rat at 30 mg/kg, po QD measured on day 4. In kind it is ADME, organism-based. Details: dose 30 mg/kg, route oral. Conditions: in vivo. The method in brief: as §1
In data set [14] the test system is CYP1A2. As to the kind of experiment: Induction of CYP1A2 mRNA expression in Sprague-Dawley rat hepatic microsomes at 30 mg/kg, po QD for 4 days relative to control. The note with it: read-out: FC. The data set is classed as ADME, organism-based, Liver.
Data set [15] relates to CYP1A1. The data set is described as follows: Induction of CYP1A1 mRNA expression in Sprague-Dawley rat hepatic microsomes at 30 mg/kg, po QD for 4 days relative to control. The data set is classed as ADME, organism-based, Liver. The note with it: read-out: FC. The procedure, abridged:
as §2

The nature of data set [16]: Oral bioavailability in CD rat at 3 mg/kg. The data set is classed as ADME, organism-based. The note with it: in vivo. The method in brief:
(§3)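 Male CD rats cannulated in the femoral and jugular veins, n = 3, crossover design. Day 1: 1 h iv infusion at 1 mg/kg (0.2 mg/mL in ≤5% DMSO/≥95% 10% Kleptose in saline, 5 mL/kg/h). Day 2: oral gavage at 3 mg/kg (0.6 mg/mL in 1% methylcellulose, 5 mL/kg). Blood assayed by LC–MS/MS after acetonitrile precipitation.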

Data set [17] in a line: AUC in Sprague-Dawley rat at 30 mg/kg, po QD measured on day 4. Conditions: in vivo. In kind it is ADME, organism-based. The procedure, abridged:
as §1

A short description of data set [18]: Half life in CD rat at 1 mg/kg, iv. In kind it is ADME, organism-based. Conditions: in vivo. The method in brief: (§4)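 Male CD rats carried femoral vein (dosing) and jugular vein (sampling) cannulae and recovered at least 2 days. They received a 1 h iv infusion at 5 mL kg−1 h−1, target 1 mg/kg, at 0.2 mg/mL in DMSO/10% Kleptose in saline (≤5%:≥95%). pH was adjusted to 8.0 if needed and the solution filtered. Definitive studies used n = 3 in crossover; others used single animals.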

The nature of data set [19]: Intrinsic clearance in human hepatocytes by LC-MS/MS analysis. Conditions: read-out: CLH.
The test system of data set [20] is Rattus norvegicus. The data set is described as follows: Dose normalized AUC in Sprague-Dawley rat at 30 mg/kg, po QD measured on day 4. The note with it: in vivo. The data set is classed as ADME, organism-based. The method in brief: as §1
The subject of data set [21] is Rattus norvegicus. As to the kind of experiment: Dose normalized AUC in Sprague-Dawley rat at 30 mg/kg, po QD measured on day 1. In kind it is ADME, organism-based. The note with it: in vivo. The method in brief:
as §1

The nature of data set [22]: Blood clearance in CD rat at 1 mg/kg, iv. In kind it is ADME, organism-based. The procedure, abridged: as §4
A short description of data set [23]: Cmax in Sprague-Dawley rat at 30 mg/kg, po QD measured on day 1. The note with it: in vivo. The data set is classed as ADME, organism-based. On the set-up: dose 30 mg/kg, route oral. The method in brief:
as §1

Data set [24] has as its target Sphingosine 1-phosphate receptor 3 (Homo sapiens, UniProt Q99500). As to the kind of experiment: Agonist activity at S1P3 receptor (unknown origin) expressed in RBL membranes assessed as GTPgammaS binding after 3 hrs. In kind it is functional, cell membranes. The method in brief:
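Membranes from S1P3-expressing RBL cells were sucrose-gradient purified, used at 0.44 μg/well and coupled to WGA-coated SPA beads. Buffer was 20 mM HEPES, 10 mM MgCl2, 100 mM NaCl, pH 7.4, with 2 μg/well saponin. Precoupling was 30 min on ice. GDP was present at 5 μM final.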

The target in data set [25] is Sphingosine 1-phosphate receptor 1 (Homo sapiens, UniProt P21453). As to the kind of experiment: Agonist activity at S1P1 receptor (unknown origin) expressed in CHO-K1 cells assessed as beta-arrestin recruitment after 60 mins by chemiluminescence assay. The data set is classed as cell-based. The note with it: in the assay text read “after 90 mins” for “after 60 mins”. The method in brief: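 PathHunter CHO-K1 cells stably express S1P1 and β-arrestin 2 fused to complementing β-galactosidase fragments. Cells in pH 7.4 HEPES/NaHCO3 buffer with 0.1% pluronic and 0.1% BSA were added to DMSO compound plates at 1 × 10^4 cells/well. Incubation was 90 min at 37 °C/5% CO2, then 15 min at room temperature. Galacton Star/Emerald II detection mix was added for 60 min at room temperature, and luminescence was read.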
Sequence of Sphingosine 1-phosphate receptor 1 (P21453 whole entry, the tested form may be a part): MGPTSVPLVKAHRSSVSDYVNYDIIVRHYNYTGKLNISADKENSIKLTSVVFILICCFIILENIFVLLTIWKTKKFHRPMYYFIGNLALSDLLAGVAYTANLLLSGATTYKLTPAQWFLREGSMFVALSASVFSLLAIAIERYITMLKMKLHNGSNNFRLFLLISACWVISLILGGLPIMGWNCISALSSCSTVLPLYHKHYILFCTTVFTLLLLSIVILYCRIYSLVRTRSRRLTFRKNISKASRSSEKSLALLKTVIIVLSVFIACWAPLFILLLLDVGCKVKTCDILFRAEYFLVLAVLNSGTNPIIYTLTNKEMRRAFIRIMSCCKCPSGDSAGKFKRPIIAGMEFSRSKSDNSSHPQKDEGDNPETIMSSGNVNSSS

The nature of data set [26]: Volume of distribution at steady state in CD rat at 1 mg/kg, iv. In kind it is ADME, organism-based. Conditions: in vivo, read-out: Vdss. The procedure, abridged:
as §3

The nature of data set [27]: Intrinsic clearance in rat hepatocytes by LC-MS/MS analysis. The note with it: read-out: CLH.
The nature of data set [28]: Cmax in Sprague-Dawley rat at 17 mg/kg, po QD measured on day 4. On the set-up: dose 17 mg/kg, route oral. Conditions: in vivo. In kind it is ADME, organism-based. The method in brief: as §1
Data set [29] in a line: Cmax in Sprague-Dawley rat at 17 mg/kg, po QD measured on day 1. In kind it is ADME, organism-based. Details: dose 17 mg/kg, route oral. The note with it: in vivo. The procedure, abridged: as §1
Data set [30] in a line: AUC in Sprague-Dawley rat at 17 mg/kg, po QD measured on day 4. The data set is classed as ADME, organism-based. The note with it: in vivo. The method in brief:
as §1

The test system of data set [31] is CYP1A1. The data set is described as follows: Induction of CYP1A1 mRNA expression in Sprague-Dawley rat hepatic microsomes at 17 mg/kg, po QD for 4 days relative to control. In kind it is ADME, organism-based, Liver. The note with it: read-out: FC. The procedure, abridged:
as §2

Data set [32] relates to Rattus norvegicus. The data set is described as follows: Dose normalized AUC in Sprague-Dawley rat at 17 mg/kg, po QD measured on day 1. The data set is classed as ADME, organism-based. The note with it: in vivo. The method in brief: as §1
For data set [33], the system named is CYP1A2. The data set is described as follows: Induction of CYP1A2 mRNA expression in Sprague-Dawley rat hepatic microsomes at 17 mg/kg, po QD for 4 days relative to control. The data set is classed as ADME, organism-based, Liver. The note with it: read-out: FC.
Data set [34] relates to Rattus norvegicus. As to the kind of experiment: Dose normalized AUC in Sprague-Dawley rat at 17 mg/kg, po QD measured on day 4. In kind it is ADME, organism-based. The note with it: in vivo. The procedure, abridged: as §1
The nature of data set [35]: AUC in Sprague-Dawley rat at 17 mg/kg, po QD measured on day 1. The note with it: in vivo. In kind it is ADME, organism-based. The procedure, abridged:
as §1

Sequence of Sphingosine 1-phosphate receptor 3 (Q99500 whole entry): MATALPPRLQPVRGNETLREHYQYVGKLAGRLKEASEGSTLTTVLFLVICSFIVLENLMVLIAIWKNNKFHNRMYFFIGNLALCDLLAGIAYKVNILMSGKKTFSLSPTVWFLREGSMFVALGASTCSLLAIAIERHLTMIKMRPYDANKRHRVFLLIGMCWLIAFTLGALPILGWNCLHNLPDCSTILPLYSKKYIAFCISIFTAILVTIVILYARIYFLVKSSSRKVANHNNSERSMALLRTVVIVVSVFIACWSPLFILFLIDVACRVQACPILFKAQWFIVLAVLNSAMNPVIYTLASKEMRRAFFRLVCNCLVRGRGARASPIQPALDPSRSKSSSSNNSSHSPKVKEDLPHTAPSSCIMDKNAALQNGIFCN

With `Cc1c(-c2noc(-c3cnc(OC(C)C)c(C#N)c3)n2)ccc2c1CCN(C(CO)CO)C2`, the AUC in [1] was 28800 ng·h/mL; in data set [3] it was 24300 ng·h/mL. This compound had a pKa in [2] of 7.3. The peak concentration (Cmax) turned out to be 2100 ng/mL in data set [4] and 2730 ng/mL in data set [6]. Moreover, the AUC/dose stood at 79 kg·min/L in data set [5] and 66 kg·min/L in data set [7]. In data set [8], the log distribution coefficient (logD) is 2.84. Also, the fold induction at 96 h came to 3 in data set [9] and 7 in [10].

For `Cc1c(-c2noc(-c3ccc(OC(C)C)c(C#N)c3)n2)ccc2c1CCN(C[C@@H](O)CO)C2`, the exposure (AUC) in [11] is 7310 ng·h/mL; in [17] it was 7000 ng·h/mL. The CLint scaled in [12] was 7.1 mL/min/kg; in data set [19] it was less than 0.85 mL/min/kg; in data set [27], 2.1 mL/min/kg. The Cmax stood at 710 ng/mL in [13] and 720 ng/mL in data set [23]. The same compound came in with a pKa in data set [2] of 7.7. In addition, the fold induction at 96 h was 4.6 in [14] and 62 in data set [15]. Further, the bioavailability in data set [16] was determined as 56%. In addition, in data set [18], the half-life was 1.7 h. In addition, the AUC/dose in [20] and in data set [21] was 15 kg·min/L in each case. This compound also gave a clearance in data set [22] of 53 mL/min/kg. The results for the 50% effective concentration (EC50) in data set [24] and in data set [25] were greater than 31600 nM and 7.94 nM, respectively. Further, the logD in data set [8] was 2.16. Also, in data set [26], the Vd amounted to 6.6 L/kg.

`Cc1c(-c2noc(-c3ccc(OC(C)C)c(C#N)c3)n2)cnc2c1CCN(C(CO)CO)C2`: the Cmax in [28] is 2170 ng/mL; in data set [29], 1610 ng/mL. Also, the area under the curve (AUC) in [30] amounted to 16800 ng·h/mL; in data set [35], 12900 ng·h/mL. The fold induction at 96 h in data set [31] was 0.9; in [33], 2. Moreover, the results for the AUC/dose in [32] and in data set [34] were 46 kg·min/L and 59 kg·min/L, respectively. Moreover, the logD in data set [8] was found to be 2.15.
